# Results from ChEMBL document CHEMBL1127380, “(4-[18F]fluoro-3-iodobenzyl)guanidine, a potential MIBG analogue for positron emission tomography” (J Med Chem, 1994).
# pIC50: −log10 of the molar value.
# Key:
# Mus musculus [1] = organism: Mus musculus; test: Tissue distribution expressed as percentage injected dose per gram of tissue in normal mice heart after 4 hour; type: ADME, organism-based; details: in vivo
# Summary of the method: (§1)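 Normal BALB/c mice, 26–29 g, given 4 μCi of the nca 18F tracer via tail vein. Groups killed with halothane at 1, 2 or 4 h post-injection. Tissues washed in saline, blot-dried, weighed and γ-counted for ¹⁸F. Values are mean ± SD as % ID/g; n = 10 at 1 and 2 h, n = 5 at 4 h.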
# Mus musculus [2] = organism: Mus musculus; test: Tissue distribution expressed as percentage injected dose per gram of tissue in normal mice heart after 1 hour; type: ADME, organism-based; details: in vivo; summary of the method: as §1
# Mus musculus [3] = organism: Mus musculus; test: Tissue distribution expressed as percentage injected dose per gram of tissue in normal mice adrenals after 1 hour; type: ADME, organism-based, Adrenal gland; details: in vivo; summary of the method: as §1
# Mus musculus [4] = organism: Mus musculus; test: Tissue distribution expressed as percentage injected dose per gram of tissue in normal mice adrenals after 4 hour; type: ADME, organism-based, Adrenal gland; details: in vivo; summary of the method: as §1
# Mus musculus [5] = organism: Mus musculus; test: Tissue distribution expressed as percentage injected dose per gram of tissue in normal mice thyroid after 2 hour; type: ADME, organism-based, Thyroid gland; details: in vivo; summary of the method: as §1
# Mus musculus [6] = organism: Mus musculus; test: Tissue distribution expressed as percentage injected dose per gram of tissue in normal mice stomach after 4 hour; type: ADME, organism-based; details: in vivo; summary of the method: as §1
# Mus musculus [7] = organism: Mus musculus; test: Tissue distribution expressed as percentage injected dose per gram of tissue in normal mice kidney after 1 hour; type: ADME, organism-based; details: in vivo; summary of the method: as §1
# Mus musculus [8] = organism: Mus musculus; test: Tissue distribution expressed as percentage injected dose per gram of tissue in normal mice large intestine after 4 hour; type: ADME, organism-based; details: in vivo; summary of the method: as §1
# Mus musculus [9] = organism: Mus musculus; test: Tissue distribution expressed as percentage injected dose per gram of tissue in normal mice spleen after 2 hour; type: ADME, organism-based; details: in vivo; summary of the method: as §1
# Mus musculus [10] = organism: Mus musculus; test: Tissue distribution expressed as percentage injected dose per gram of tissue in normal mice muscle after 1 hour; type: ADME, organism-based; details: in vivo; summary of the method: as §1
# Mus musculus [11] = organism: Mus musculus; test: Tissue distribution expressed as percentage injected dose per gram of tissue in normal mice small intestine after 4 hour; type: ADME, organism-based; details: in vivo; summary of the method: as §1
# Mus musculus [12] = organism: Mus musculus; test: Tissue distribution expressed as percentage injected dose per gram of tissue in normal mice blood after 2 hour; type: ADME, organism-based; details: in vivo; summary of the method: as §1
# Mus musculus [13] = organism: Mus musculus; test: Tissue distribution expressed as percentage injected dose per gram of tissue in normal mice brain after 4 hour; type: ADME, organism-based; details: in vivo; summary of the method: as §1
# Mus musculus [14] = organism: Mus musculus; test: Tissue distribution expressed as percentage injected dose per gram of tissue in normal mice lungs after 4 hour; type: ADME, organism-based, Lung; details: in vivo; summary of the method: as §1
# Mus musculus [15] = organism: Mus musculus; test: Tissue distribution expressed as percentage injected dose per gram of tissue in normal mice small intestine after 2 hour; type: ADME, organism-based; details: in vivo; summary of the method: as §1
# Mus musculus [16] = organism: Mus musculus; test: Tissue distribution expressed as percentage injected dose per gram of tissue in normal mice thyroid after 1 hour; type: ADME, organism-based, Thyroid gland; details: in vivo; summary of the method: as §1
# Mus musculus [17] = organism: Mus musculus; test: Tissue distribution expressed as percentage injected dose per gram of tissue in normal mice brain after 2 hour; type: ADME, organism-based; details: in vivo; summary of the method: as §1
# Mus musculus [18] = organism: Mus musculus; test: Tissue distribution expressed as percentage injected dose per gram of tissue in normal mice thyroid after 4 hour; type: ADME, organism-based, Thyroid gland; details: in vivo; summary of the method: as §1
# Mus musculus [19] = organism: Mus musculus; test: Tissue distribution expressed as percentage injected dose per gram of tissue in normal mice brain after 1 hour; type: ADME, organism-based; details: in vivo; summary of the method: as §1
# Mus musculus [20] = organism: Mus musculus; test: Tissue distribution expressed as percentage injected dose per gram of tissue in normal mice blood after 4 hour; type: ADME, organism-based; details: in vivo; summary of the method: as §1
# Mus musculus [21] = organism: Mus musculus; test: Tissue distribution expressed as percentage injected dose per gram of tissue in normal mice heart after 2 hour; type: ADME, organism-based; details: in vivo; summary of the method: as §1
# Mus musculus [22] = organism: Mus musculus; test: Tissue distribution expressed as percentage injected dose per gram of tissue in normal mice adrenals after 2 hour; type: ADME, organism-based, Adrenal gland; details: in vivo; summary of the method: as §1
# Mus musculus [23] = organism: Mus musculus; test: Tissue distribution expressed as percentage injected dose per gram of tissue in normal mice muscle after 4 hour; type: ADME, organism-based; details: in vivo; summary of the method: as §1
# Mus musculus [24] = organism: Mus musculus; test: Tissue distribution expressed as percentage injected dose per gram of tissue in normal mice muscle after 2 hour; type: ADME, organism-based; details: in vivo; summary of the method: as §1
# Mus musculus [25] = organism: Mus musculus; test: Tissue distribution expressed as percentage injected dose per gram of tissue in normal mice liver after 2 hour; type: ADME, organism-based; details: in vivo; summary of the method: as §1
# Mus musculus [26] = organism: Mus musculus; test: Tissue distribution expressed as percentage injected dose per gram of tissue in normal mice spleen after 1 hour; type: ADME, organism-based; details: in vivo; summary of the method: as §1
# Mus musculus [27] = organism: Mus musculus; test: Tissue distribution expressed as percentage injected dose per gram of tissue in normal mice kidney after 4 hour; type: ADME, organism-based; details: in vivo; summary of the method: as §1
# Mus musculus [28] = organism: Mus musculus; test: Tissue distribution expressed as percentage injected dose per gram of tissue in normal mice bone after 4 hour; type: ADME, organism-based, Bone element; details: in vivo; summary of the method: as §1
# Mus musculus [29] = organism: Mus musculus; test: Tissue distribution expressed as percentage injected dose per gram of tissue in normal mice blood after 1 hour; type: ADME, organism-based; details: in vivo; summary of the method: as §1
# Mus musculus [30] = organism: Mus musculus; test: Tissue distribution expressed as percentage injected dose per gram of tissue in normal mice bone after 1 hour; type: ADME, organism-based, Bone element; details: in vivo; summary of the method: as §1
# SK-N-SH = test: The compound was tested for the concentration of inhibition by unlabelled analogues to SK-N-SH human neuroblastoma cells; type: functional, cell-based
# Summary of the method: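 SK-N-SH neuroblastoma cells, 4 × 10⁵/well, with about 1 μCi 18F-labelled tracer or 0.1 μCi nca [¹²⁵I]MIBG plus graded concentrations of unlabelled benzylguanidines, in triplicate; 2 h at 37 °C. Nonspecific binding: 1 μM desipramine preincubation, 30 min. Cells washed twice in PBS, lysed in 0.5 N NaOH, γ-counted. Specific binding as % of control plotted against inhibitor concentration.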
# Mus musculus [31] = organism: Mus musculus; test: Tissue distribution expressed as percentage injected dose per gram of tissue in normal mice stomach after 2 hour; type: ADME, organism-based; details: in vivo; summary of the method: as §1
# Mus musculus [32] = organism: Mus musculus; test: Tissue distribution expressed as percentage injected dose per gram of tissue in normal mice liver after 4 hour; type: ADME, organism-based; details: in vivo; summary of the method: as §1
# Mus musculus [33] = organism: Mus musculus; test: Tissue distribution expressed as percentage injected dose per gram of tissue in normal mice large intestine after 1 hour; type: ADME, organism-based; details: in vivo; summary of the method: as §1
# Mus musculus [34] = organism: Mus musculus; test: Tissue distribution expressed as percentage injected dose per gram of tissue in normal mice stomach after 1 hour; type: ADME, organism-based; details: in vivo; summary of the method: as §1
# Mus musculus [35] = organism: Mus musculus; test: Tissue distribution expressed as percentage injected dose per gram of tissue in normal mice liver after 1 hour; type: ADME, organism-based; details: in vivo; summary of the method: as §1
# Mus musculus [36] = organism: Mus musculus; test: Tissue distribution expressed as percentage injected dose per gram of tissue in normal mice bone after 2 hour; type: ADME, organism-based, Bone element; details: in vivo; summary of the method: as §1
# Mus musculus [37] = organism: Mus musculus; test: Tissue distribution expressed as percentage injected dose per gram of tissue in normal mice lungs after 2 hour; type: ADME, organism-based, Lung; details: in vivo; summary of the method: as §1
# Mus musculus [38] = organism: Mus musculus; test: Tissue distribution expressed as percentage injected dose per gram of tissue in normal mice large intestine after 2 hour; type: ADME, organism-based; details: in vivo; summary of the method: as §1
# Mus musculus [39] = organism: Mus musculus; test: Tissue distribution expressed as percentage injected dose per gram of tissue in normal mice lungs after 1 hour; type: ADME, organism-based, Lung; details: in vivo; summary of the method: as §1
# Mus musculus [40] = organism: Mus musculus; test: Tissue distribution expressed as percentage injected dose per gram of tissue in normal mice spleen after 4 hour; type: ADME, organism-based; details: in vivo; summary of the method: as §1
# Mus musculus [41] = organism: Mus musculus; test: Tissue distribution expressed as percentage injected dose per gram of tissue in normal mice small intestine after 1 hour; type: ADME, organism-based; details: in vivo; summary of the method: as §1
# Mus musculus [42] = organism: Mus musculus; test: Tissue distribution expressed as percentage injected dose per gram of tissue in normal mice kidney after 2 hour; type: ADME, organism-based; details: in vivo; summary of the method: as §1
# Mus musculus [43] = organism: Mus musculus; test: tissue distribution expressed as percentage injected dose per gram of tissue in normal mice heart after 1 hour; type: ADME, organism-based; details: in vivo
structure (smiles),measurement,setting,value
N=C(N)NCc1cccc(F)c1 [M-FLUOROBENZYLGUANIDINE],ID/g,Mus musculus [1],10.5%
same,ID/g,Mus musculus [2],21%
same,ID/g,Mus musculus [3],13.9%
same,ID/g,Mus musculus [4],23.8%
N=C(N)NCc1ccc(F)c(I)c1,ID/g,Mus musculus [5],1.9%
same,ID/g,Mus musculus [6],1.9%
same,ID/g,Mus musculus [7],2.6%
same,ID/g,Mus musculus [8],3.8%
same,ID/g,Mus musculus [9],3.7%
same,ID/g,Mus musculus [10],1.7%
same,ID/g,Mus musculus [11],3%
same,ID/g,Mus musculus [12],0.7%
same,ID/g,Mus musculus [13],0.2%
same,ID/g,Mus musculus [14],4%
same,ID/g,Mus musculus [1],18.3%
same,ID/g,Mus musculus [15],4.3%
same,ID/g,Mus musculus [16],1.8%
same,ID/g,Mus musculus [17],0.1%
same,ID/g,Mus musculus [18],1.5%
same,ID/g,Mus musculus [2],18.2%
same,ID/g,Mus musculus [19],0.1%
same,ID/g,Mus musculus [20],0.4%
same,ID/g,Mus musculus [21],19.5%
same,ID/g,Mus musculus [22],19.2%
same,ID/g,Mus musculus [23],1.5%
same,ID/g,Mus musculus [24],1.7%
same,ID/g,Mus musculus [25],9.2%
same,ID/g,Mus musculus [26],3.8%
same,ID/g,Mus musculus [27],1.9%
same,ID/g,Mus musculus [28],0.7%
same,ID/g,Mus musculus [29],0.9%
same,ID/g,Mus musculus [30],1.1%
same,pIC50,"SK-N-SH; Homo sapiens, SK-N-SH",6.70
same,pIC50,SK-N-SH; sk-n-sh,6.70
same,ID/g,Mus musculus [31],2.4%
same,ID/g,Mus musculus [32],6.8%
same,ID/g,Mus musculus [33],3.8%
same,ID/g,Mus musculus [34],3%
same,ID/g,Mus musculus [35],10.5%
same,ID/g,Mus musculus [36],0.9%
same,ID/g,Mus musculus [37],5.5%
same,ID/g,Mus musculus [3],21.3%
same,ID/g,Mus musculus [4],19.7%
same,ID/g,Mus musculus [38],4.5%
same,ID/g,Mus musculus [39],9.7%
same,ID/g,Mus musculus [40],3.2%
same,ID/g,Mus musculus [41],5.5%
same,ID/g,Mus musculus [42],2.3%
N=C(N)NCc1ccc(F)cc1,ID/g,Mus musculus [1],5.9%
same,ID/g,Mus musculus [43],9.7%
same,ID/g,Mus musculus [3],15.3%
same,ID/g,Mus musculus [4],20.3%
